Measured values published in the RNAGym collection of RNA variant scans (doi:10.1126/science.aae0568).
Fewer inactive variants are shown than the library holds.

B1: tRNA (parent)
chain: GUUCCGUUGGCGUAAUGGUAACGCGUCUCCCUCCUAAGGAGAAGACUGCGGGUUCGAGUCCCGUACGGAACG

Variants of: B1
Assay: yeast fitness relative to wild type (ratio to wild type); higher = fitter; tRNA-Arg(CCU), competitive growth, 37 C, YPD
In short: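 Gene amplicons from the start population and from each of six end populations were read by 100-nucleotide paired-end sequencing. Those end populations came from pooled Saccharomyces cerevisiae strains carrying tRNA-Arg(CCU) gene variants at the native locus, competed in YPD at 37°C for 24 hours. Fitness relative to wild type was worked out from changes in genotype frequencies. Genotypes needed ≥ 100 starting reads, and estimates < 0.5 were set to 0.5.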

Variant | yeast fitness
C30A A37C C60A | ≤ 0.5
C29U C62U A70U | 0.532
C29U C33U C66U G67A | 0.598
C31G A36U | 0.615
C31U C34U G38A G44C | ≤ 0.5
C31A U64G A69C | ≤ 0.5
C30G G51C C61G | ≤ 0.5
C30U A45G C61A A65U | ≤ 0.5
C31A U59A A70C | ≤ 0.5
C30G A43U | 0.635
C30G A43C | 0.549
C31G A36U A65U | 0.517
C30A C31A G38A C49U G52A | ≤ 0.5
C30U G67U | 0.83
C30A U35C A36G A42C C60U C61U | ≤ 0.5
C30A A57C C60G | ≤ 0.5
C29U C30G U59A | 0.617
C30A C31U A40U G56C A69C | ≤ 0.5
C30A G48C C61U | 0.631
C30A C31U | 1
C30G G50U C66U | 0.573
C31G C55G A65G | ≤ 0.5
C29U C31U U54G A65U A69U | ≤ 0.5
C29U G38A G48C A57G | ≤ 0.5

Variant | yeast fitness
C30U C60A A70C | ≤ 0.5
C31A A40C G52A G68C | ≤ 0.5
C31G C34G A42C C66G | ≤ 0.5
C30U A40U A70C | 0.56
C30U U32A A36U A37U C62U | ≤ 0.5
C30G A42C U59A C60U | 0.507
C30G G41C G68A | ≤ 0.5
C31G A40G G52C | ≤ 0.5
C30A A43U C61U | 0.602
C29U C31A A43G G67C | ≤ 0.5
C31U C46U G51A | 0.968
C30U C46A A70C | 0.82
C30U A36G G44A | 0.638
C30A C55U G68A | ≤ 0.5
C31A A43U A57G | 0.559
C30U A69U | 0.879
C30U A69G | 0.947
C30U A69C | 0.773
C30U C46G C49U | 0.641
C29U G44C C49U A57U A69U | ≤ 0.5
C31A C49U | 0.867
C31U A57G C66U | 0.583
C30U G50A | 0.83
C31A C49A G56A A65G C66A G68C | ≤ 0.5

Variant | yeast fitness
C30A C62U | 0.886
C29U U32G | 0.686
C31A C33A | 0.509
C31G C34G A40U | ≤ 0.5
C30G C46A U47G C49A G52A G58C U64G A65G A69G | ≤ 0.5
C31U A70C | 1.05
C30A A37G C46U A57C | ≤ 0.5
C30U A57G | 0.709
C31A A43U U54A | ≤ 0.5
C31U C46A A57C A65U | ≤ 0.5
C30U A37C C60U | 0.548
C30A C31U U59C | 0.983
C30A G39A | 0.833
C30A G39U | 0.772
C30A A40C | 0.712
C30G A43U G48C C55A C66U | ≤ 0.5
C30U U54G U59G | 0.655
C30U A43C A70U | 0.556
C31A C33G A36U C60U U64G A65U A69C | ≤ 0.5
C30A G50C | 0.594
C30A G50U | 0.816
C31U A37C C55U A65U A70G | ≤ 0.5
C31G A36C C61U | ≤ 0.5
C30G G48A U53C | ≤ 0.5

Variant | yeast fitness
C31A G52C U64C | ≤ 0.5
C30G A42U | 0.666
C30G A40U C46U A69G | ≤ 0.5
C29U C30U U59A G63C | ≤ 0.5
C29U U64A | 0.677
C29U U64G | 0.748
C31U A45C C61G A65C | ≤ 0.5
C30G C34G U35A G68A | ≤ 0.5
C30A U59G | 0.775
C29U G41U | 0.769
C30A A70C | 1.01
C30U A36G G44A C66U | ≤ 0.5
C31U C60U G67A A69U | ≤ 0.5
C30U A45U A69G | 0.566
C30U A45U A69U | 0.797
C31A G56A G67A A69U | ≤ 0.5
C30A A43G G50C | 0.767
C29U C30A C61U | ≤ 0.5
C30A C55G C66U | ≤ 0.5
C29U C49U C55G G58A | ≤ 0.5
C30G G52C A65C | ≤ 0.5
C30G C60U A65G | ≤ 0.5
C31U A69U A70C | 0.778
C31A G51C C55G A57U C66U | 0.564

Variant | yeast fitness
C29U C55G A65U | ≤ 0.5
C29U C30U C49G | 0.731
C31A G52C A65U | ≤ 0.5
C30U G38C G63A A70G | ≤ 0.5
C31G G58A C61A | 0.708
C30G C34U A45C U53G C61G | ≤ 0.5
C31G U35C C46U | 0.582
C31G U32A A40C | ≤ 0.5
C29U C34A A70U | ≤ 0.5
C30G U47C G51A C66U | ≤ 0.5
C30A A36U G38C G39A C66A | ≤ 0.5
C31G C33U A37C | ≤ 0.5
C31G A36C U47C | ≤ 0.5
C31U A37C | 0.761
C30G A57U C62U | ≤ 0.5
C31G C61G | 0.623
C31G A43G C49U C61A | ≤ 0.5
C30U C34G A40C C49G | ≤ 0.5
C30G C34U A42U G68A | ≤ 0.5
C31A C33G G51C C60G | ≤ 0.5
C31U C61A C62U A65U | ≤ 0.5
C30G C33A A36U A65C | 0.535
C29U C49U C55A | ≤ 0.5
C31U A43C U54C | 0.596

Variant | yeast fitness
C31G C62G | 0.827
C29U C30A U59G A69C | ≤ 0.5
C29U C49A | 0.592
C30G U47A G50C A65G G68C | ≤ 0.5
C30A A36U G39A A45G G63U | ≤ 0.5
C31A A43U C61A | ≤ 0.5
C31G C46G G58C | 0.928
C30G G44C G51C A69U | ≤ 0.5
C29U G67U | 0.91
C31A A43G A45C | 0.541
C31A G38A A65G | 0.591
C30U G58C G63C | 0.57
C31A G48C C61A A70G | ≤ 0.5
C31A C55A C61A G63A | 0.655
C29U U32C C62U A70U | ≤ 0.5
C30U A36G C61G | ≤ 0.5
C30A C60A C62A | ≤ 0.5
C31G U54G | 0.6
C30G A69C A70G | ≤ 0.5
C30G C60A C66U | 0.551
C30G A42C C55U | ≤ 0.5
C30A A42U | 0.753
C30A A42C | 0.789
C30G C46A U47G C49A G52A G58C U64G A65G | 0.528

Variant | yeast fitness
C30A C46A | 1
C30G C33G A42G C49U C61U | 0.663
C30A C49A | 0.699
C31A G38A | 0.792
C31G C33U A40C | 0.6
C30U G38C U59A | ≤ 0.5
C30U G39A A40C U53A | 0.565
C30U C55U G67U | ≤ 0.5
C30U A65C | 0.841
C31U C60A G67A | ≤ 0.5
C31G G41A U53C | 0.52
C30U C49U U54A | ≤ 0.5
C31G U35A G56A G63A | ≤ 0.5
C30G C46G A57U C66U A70U | ≤ 0.5
C30G G38C | 0.741
C31G A57U G58C | ≤ 0.5
C30U C31U G41C A45G C49U C66U A69G | ≤ 0.5
C29U U59G | 0.83
C30G A70U | 0.58
C30A A40C A43G C49G G63C | ≤ 0.5
C31G A37U G39C A42C | ≤ 0.5
C29U G39C | 0.65
C29U G39U | 1.07
